Tests used:
[1] = test system: Hepatocyte; assay: Induction of CYP3A4 mRNA expression in human hepatocytes at 3 uM relative to rifampicin; type: ADME, cell-based
How it was run: (§1)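 Cryopreserved cultured human hepatocytes incubated 3 days with compound at several concentrations; CYP3A4 enzyme activity and mRNA expression measured, expressed as percent induction relative to rifampicin.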

[2] = Toxicity in human HuH7 cells assessed as effect on GAPDH mRNA level; type: cell-based, Huh-7
How it was run: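 Run in parallel with replicon assay in Con1 replicon Huh-7 cells (0.5% DMSO, 37 °C); endogenous GAPDH mRNA quantified by TaqMan RT-PCR; highest concentration tested 10000 nM.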

[3] = test system: Pregnane X receptor (Homo sapiens); assay: Activation of PXR (unknown origin) at 10 uM by reporter gene assay
[4] = target: T1, Cytochrome P450 3A4 (Homo sapiens, UniProt P08684); assay: Induction of CYP3A4 activity in human hepatocytes at 3 uM relative to rifampicin; type: ADME, cell-based, Hepatocyte; how it was run: as §1
[5] = target: T1, Cytochrome P450 3A4; assay: Inhibition of CYP3A4 in human liver microsomes; type: ADME
[6] = test system: Hepatitis C virus; assay: Antiviral activity against HCV2a JFH-1 infected in human HuH7 cells assessed as inhibition of viral replication; type: functional, organism-based, Hepacivirus hominis; conditions: JFH-1, Huh-7
[7] = target: Cytochrome P450 2C9 (Homo sapiens, UniProt P11712); assay: Inhibition of CYP2C9 in human liver microsomes; type: ADME
[8] = test system: Hepatitis C virus; assay: Antiviral activity against HCV1b Con1 infected in human HuH7 cells assessed as inhibition of viral RNA replication by RT-PCR analysis; type: functional, organism-based, Hepacivirus hominis; conditions: isolate Con1, Huh-7
[9] = Ratio of EC50 for HCV1b Con1 to plasma concentration in Sprague-Dawley rat at 10 mg/kg, po after 6 hrs
[10] = AUC (0 to 6 hrs) in Sprague-Dawley rat at 10 mg/kg, po; type: ADME, organism-based; design: time < 6 hr, dose 10 mg/kg, route oral; conditions: plasma
[11] = target: Cytochrome P450 2D6 (Homo sapiens, UniProt P10635); assay: Inhibition of CYP2D6 in human liver microsomes; type: ADME
[12] = target: T1, Cytochrome P450 3A4; assay: Induction of CYP3A4 activity in human hepatocytes at 10 uM relative to rifampicin; type: ADME, cell-based, Hepatocyte; how it was run: as §1
[13] = test system: Hepatocyte; assay: Induction of CYP3A4 mRNA expression in human hepatocytes at 10 uM relative to rifampicin; type: ADME, cell-based; how it was run: as §1
[14] = AUC (0 to infinity) in Sprague-Dawley rat at 10 mg/kg, po; type: ADME, organism-based; design: time infinity, dose 10 mg/kg, route oral; conditions: plasma
[15] = test system: Rattus norvegicus; assay: Drug metabolism in bile duct cannulated rat assessed as 6-(3-cyano-1-cyclobutyl-6-(difluoromethoxy)-5-fluoro-1H-indol-2-yl)pyridine-3-sulfonamide formation in plasma at 5 mg/kg; type: ADME, organism-based; design: dose 5 mg/kg; conditions: in vivo
[16] = Oral bioavailability in cynomolgus monkey at 5 mg/kg; type: ADME, organism-based, Macaca fascicularis; conditions: in vivo
[17] = test system: Canis familiaris; assay: Oral bioavailability in beagle dog at 5 mg/kg; type: ADME, organism-based, Canis lupus familiaris; conditions: in vivo
[18] = Terminal half life in beagle dog at 2.5 mg/kg, iv; type: ADME, organism-based, Canis lupus familiaris; design: dose 2.5 mg/kg, route intravenous; conditions: in vivo, read-out: beta t1/2 (converted)
[19] = test system: Canis familiaris; assay: AUC (0 to infinity) in beagle dog at 5 mg/kg, po; type: ADME, organism-based, Canis lupus familiaris, Plasma; design: dose 5 mg/kg, route oral, time infinity; conditions: in vivo
[20] = Clearance in cynomolgus monkey at 2.5 mg/kg, iv; type: ADME, organism-based, Macaca fascicularis; design: dose 2.5 mg/kg, route intravenous; conditions: in vivo
[21] = Terminal half life in cynomolgus monkey at 2.5 mg/kg, iv; type: ADME, organism-based, Macaca fascicularis; design: dose 2.5 mg/kg, route intravenous; conditions: in vivo, read-out: beta t1/2 (converted)
[22] = Terminal half life in Sprague-Dawley rat at 6 mg/kg, iv; type: ADME, organism-based; design: dose 6 mg/kg, route intravenous; conditions: in vivo, read-out: beta t1/2 (converted)
[23] = Oral bioavailability in Sprague-Dawley rat at 10 mg/kg; type: ADME, organism-based; conditions: in vivo
[24] = Ratio of drug level in liver to plasma in Sprague-Dawley rat at 10 mg/kg, po after 6 hrs; type: ADME, organism-based; design: dose 10 mg/kg, route oral
How it was run: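 Male Sprague-Dawley rats, 10 mg/kg PO suspension in 0.4% hydroxypropyl methylcellulose; liver and plasma drug levels measured at 6 h, expressed as liver/plasma ratio.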

[25] = AUC (0 to infinity) in cynomolgus monkey at 5 mg/kg, po; type: ADME, organism-based, Macaca fascicularis; design: time infinity, dose 5 mg/kg, route oral; conditions: plasma
[26] = Clearance in Sprague-Dawley rat at 6 mg/kg, iv; type: ADME, organism-based; design: dose 6 mg/kg, route intravenous; conditions: in vivo

T1 sequence (P08684 whole entry): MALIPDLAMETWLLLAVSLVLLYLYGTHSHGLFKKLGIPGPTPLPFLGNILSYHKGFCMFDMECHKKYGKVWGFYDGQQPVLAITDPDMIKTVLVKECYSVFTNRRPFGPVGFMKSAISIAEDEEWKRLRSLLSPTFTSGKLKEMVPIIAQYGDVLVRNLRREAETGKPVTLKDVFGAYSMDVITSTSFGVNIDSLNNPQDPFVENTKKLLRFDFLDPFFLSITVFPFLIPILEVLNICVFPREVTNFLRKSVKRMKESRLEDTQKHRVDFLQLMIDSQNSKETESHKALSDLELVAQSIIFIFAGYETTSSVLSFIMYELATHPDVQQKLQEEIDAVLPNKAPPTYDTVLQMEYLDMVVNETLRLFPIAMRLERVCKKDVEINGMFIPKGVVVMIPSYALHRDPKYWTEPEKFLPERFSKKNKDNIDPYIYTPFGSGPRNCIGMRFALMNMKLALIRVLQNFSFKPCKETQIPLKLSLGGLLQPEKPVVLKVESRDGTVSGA
Chain of Cytochrome P450 2D6 (P10635 whole entry): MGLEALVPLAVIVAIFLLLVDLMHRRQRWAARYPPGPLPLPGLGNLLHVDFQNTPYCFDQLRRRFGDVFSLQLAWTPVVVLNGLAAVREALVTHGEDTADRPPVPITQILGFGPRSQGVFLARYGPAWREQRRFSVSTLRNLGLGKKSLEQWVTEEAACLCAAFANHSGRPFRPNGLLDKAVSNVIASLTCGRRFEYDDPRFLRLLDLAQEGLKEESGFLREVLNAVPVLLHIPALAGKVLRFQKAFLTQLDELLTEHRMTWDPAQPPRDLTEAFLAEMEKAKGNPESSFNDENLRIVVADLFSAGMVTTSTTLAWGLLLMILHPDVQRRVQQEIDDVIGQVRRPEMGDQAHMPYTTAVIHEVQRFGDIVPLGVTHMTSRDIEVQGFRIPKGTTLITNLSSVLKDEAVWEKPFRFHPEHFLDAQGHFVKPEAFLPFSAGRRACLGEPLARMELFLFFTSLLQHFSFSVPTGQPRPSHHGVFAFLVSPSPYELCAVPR
Chain of Cytochrome P450 2C9 (P11712 whole entry): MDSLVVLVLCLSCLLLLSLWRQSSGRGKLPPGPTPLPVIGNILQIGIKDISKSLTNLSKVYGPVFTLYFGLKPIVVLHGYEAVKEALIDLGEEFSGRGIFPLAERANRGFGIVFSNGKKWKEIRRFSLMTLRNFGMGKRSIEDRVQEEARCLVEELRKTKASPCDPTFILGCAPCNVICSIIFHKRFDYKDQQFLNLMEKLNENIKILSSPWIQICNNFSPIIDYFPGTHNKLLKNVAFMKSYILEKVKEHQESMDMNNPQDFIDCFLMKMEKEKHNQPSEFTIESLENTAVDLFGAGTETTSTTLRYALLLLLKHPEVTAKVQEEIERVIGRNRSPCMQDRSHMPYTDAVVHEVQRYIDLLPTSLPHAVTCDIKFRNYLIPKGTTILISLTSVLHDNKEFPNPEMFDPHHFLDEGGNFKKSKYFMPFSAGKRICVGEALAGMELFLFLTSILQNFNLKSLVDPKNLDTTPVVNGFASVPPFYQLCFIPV

Cc1cc2c(cc1F)c(C#N)c(-c1ccc(S(=O)(=O)N[C@@H](C)C(F)(F)F)cn1)n2-c1ncccn1
Activity [1]: 39.8%
IC50 [2]: > 10000 nM
Activity [3]: 36%
Activity [4]: 7%
IC50 [5]: > 10000 nM
EC50 [6]: 2200 nM
IC50 [7]: > 10000 nM
EC50 [8]: 6 nM
Ratio [9]: 213
AUC(0-t) at 6 h [10]: 8.91 µM·h
IC50 [11]: > 10000 nM
Activity [12]: 3%
Activity [13]: 41.5%

C[C@H](NS(=O)(=O)c1ccc(-c2c(C#N)c3cc(F)c(OC(F)F)cc3n2C2CCC2)nc1)C(F)(F)F
IC50 [2]: 9100 nM
AUC(0-inf) [14]: 24.8 µM·h
Drug metabolism [15]: Active
bioavailability [16]: 35%
F [17]: 91%
half-life [18]: 149 h
AUC [19]: 24.79 µM·h
clearance [20]: 2.2 mL/min/kg
EC50 [8]: 7 nM
Ratio [9]: 277
half-life [21]: 22 h
AUC(0-t) at 6 h [10]: 13.4 µM·h
half-life [22]: 11 h
bioavailability [23]: 49%
Kp at 6 h [24]: 11.4
AUC(0-inf) [25]: 24.8 µM·h
clearance [26]: 3 mL/min/kg

Cc1cc2c(cc1F)c(C#N)c(-c1ccc(S(=O)(=O)N[C@@H](C)C(F)(F)F)cn1)n2C1CCC1
IC50 [2]: > 10000 nM
EC50 [8]: 7 nM
Ratio [9]: 24
AUC(0-t) at 6 h [10]: 1.1 µM·h
Kp at 6 h [24]: 29.1

CCc1cc2c(cc1F)c(C#N)c(-c1ccc(S(=O)(=O)N[C@@H](C)C(F)(F)F)cn1)n2C1CCC1
IC50 [2]: > 10000 nM
EC50 [8]: 4 nM
Ratio [9]: 18
AUC(0-t) at 6 h [10]: 0.3 µM·h
Kp at 6 h [24]: 30.6
